An excerpt weighted towards active compounds, which were near 4.1% of everything screened.
FLuc inhib CS: inhibits firefly luciferase, flagging false hits in luciferase inhibition screens; ATPLite firefly luciferase biochemical luminescence, 10 min; inhibition, % at 10 µM; 200,000 compounds, 1.5% hits; AID 1006;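 active = inhibition above about 50% when tested at 10 µM, limit read from the data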
Target sequence (P08659 whole entry, looked up): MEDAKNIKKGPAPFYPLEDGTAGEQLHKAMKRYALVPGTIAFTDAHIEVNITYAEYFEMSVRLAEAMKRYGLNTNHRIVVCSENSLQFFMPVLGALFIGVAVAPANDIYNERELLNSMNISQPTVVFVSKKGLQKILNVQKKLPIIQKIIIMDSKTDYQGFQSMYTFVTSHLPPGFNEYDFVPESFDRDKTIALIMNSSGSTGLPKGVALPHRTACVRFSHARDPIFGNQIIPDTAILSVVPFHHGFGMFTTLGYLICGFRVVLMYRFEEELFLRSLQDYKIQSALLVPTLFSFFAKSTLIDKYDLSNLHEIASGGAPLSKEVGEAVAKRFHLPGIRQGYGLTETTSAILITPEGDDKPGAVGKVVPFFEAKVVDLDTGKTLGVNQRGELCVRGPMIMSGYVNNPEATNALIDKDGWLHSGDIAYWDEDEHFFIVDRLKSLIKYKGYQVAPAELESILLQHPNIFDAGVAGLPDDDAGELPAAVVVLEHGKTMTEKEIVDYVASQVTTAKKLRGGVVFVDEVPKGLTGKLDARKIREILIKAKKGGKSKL
APP 5'UTR act: APP 5'UTR luciferase reporter activation; SH-SY5Y APP 5'UTR luciferase reporter, luminescence; zero percent = DMSO vehicle wells; activation, % at 2 µM; 190,000 compounds, 1% hits;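 active = activation above a set limit, based on mean plus 3 SD of controls, cut at about 140% in these data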
NF-kB neuron act: compounds increasing NF-kB expression in human neuronal cells; NF-kB reporter expression; active compounds read high; fold change at 12.5 µM; AID 1239; 190,000 compounds, 1.6% hits; in the data active = fold change above about 3.3
FLuc act counter: affects firefly luciferase, flagging false hits in luciferase stimulation screens; P08659; ATPlite luciferase biochemical, luminescence, 10 min; 0 = ATP-free wells, 1 = DMSO control; activation factor at 10 µM; 200,000 tested, under 10 active; AID 1027;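 active = luciferase activation factor, scaled between plate controls, of at least 2 with compound at 10 µM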
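Assay system: Luciferase/luciferin reagent mix; Medium: PBS as buffer for the ATP substrate; Dosing: test compounds dosed from 2 mM stocks in 100% DMSO; Times: 10 min, room temperature; Signal: luminescence from luciferase reaction; Read-out: luciferase activation; Controls: No-ATP low control, compound-free enzyme-plus-ATP high control.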
STAT1 act: activators of IFN-gamma induced STAT1 signaling; NIH 3T3 STAT1-luciferase reporter, luminescence; 100% = IFN-gamma alone, no compound; activation (% of control), % at 5.5 µM; 200,000 compounds, 2.6% hits;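 active = activation above the screen-wide mean activation plus 3 SD, cut at about 130% in these data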;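 note: raw ratio to IFN-gamma control signal so 100% means no change and 0% no light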
Starred values were filed as active, the others as inactive; . = not tested or not shown.

SMILES	FLuc inhib CS	APP 5'UTR act	NF-kB neuron act	FLuc act counter	STAT1 act
COc1ccc(S(=O)(=O)N2c3cc(Cl)ccc3Oc3nc4ccccc4nc32)cc1	-4	17	3.6*	1	95
Cc1c(CNC2CCCC2)c(C(=O)O)c(C)n1Cc1ccccc1	-3	-12	1.1	1	99
Cc1cc(C)n(CC(O)COc2ccc(OCC(O)Cn3nc(C)cc3C)cc2)n1 (stereo not drawn)	.	12	.	.	99
CC(C)N1C(=O)CCN(C=O)c2ccccc21	-5	27	0.94	1.1	106
O=C(Cc1ccc2c(c1)CCCC2)Nc1ccc2ccccc2c1	-3	4	0.74	1	118
Cc1cc(C)cc(NC(=O)Cn2c(SCc3cc(C)ccc3C)nc3ccncc32)c1	-7	14	1.5	1.1	102
CC(=O)Nc1ccc(NC(=O)Nc2ccc3c(c2)N(C)C(=O)CS3)cc1	7	-1	0.95	0.9	102
Cc1cccc(/C=N/Nc2ccc3ccccc3n2)c1	91*	56	0.5	0.1	15
O=C(CCCOc1ccccc1)N1CCN(c2ccccn2)CC1	1	153*	2.9	1	129*
CCOc1ccc(C(=O)CSc2nnc3ccccn23)cc1	9	131	4.1*	0.9	141*
COc1ccc(N2C(=O)CCC(C(=O)N3CCCCCC3)C2c2ccc(OC)c(OC)c2)cc1 (stereo not drawn)	-11	-14	1.3	1.1	102
O=C(Nc1ccc2c(c1)OCO2)c1cnccn1	21	39	2.2	0.8	130*
CCC(C)/C(C)=N/NC(=O)c1ccc(CSc2nc3ccccc3s2)cc1 (stereo not drawn)	-3	46	1.3	1	130*
Cc1cccc(NC(=O)c2ccc(N3CCOCC3)c([N+](=O)[O-])c2)n1	12	65	2	0.9	117
CC1(C)CC(CC(=O)Nc2nccs2)(c2ccccc2)CCO1 (stereo not drawn)	-4	18	0.84	1	94
COc1ccc(C(=O)Nc2ccccc2C(N)=O)cc1	74*	91	3.1	0.3	119
NS(=O)(=O)c1ccc(N/C=C\C(=O)c2ccncc2)cc1	-1	-23	1.1	1	108
Cc1ccc(C(=O)Nc2cccc(-c3cnc4ccccc4n3)c2)cc1	6	-9	1.8	0.9	100
Cc1cc(/C=C(\C#N)C(=O)NC2CCCCCC2)c(C)[nH]1	3	35	1.5	1	115
Fc1cccc(C2NN=C(c3ccccc3)S2)c1 (stereo not drawn)	67*	182*	9*	0.3	163*
Brc1ccc(-c2csc(-c3c[nH]c4ccccc34)n2)cc1	-2	38	1.8	1	119
c1cncc(-c2noc(-c3cccc4ccccc34)n2)c1	19	-7	3	0.8	126
O=C(Nc1ccc(N2C(=O)CCC2=O)cc1Cl)c1cccs1	-6	13	1.2	1.1	104
CCCS/C(N)=N/N=C/c1ccccc1O	20	90	3.3*	0.8	100
O=C(c1cc(COc2ccc(F)cc2F)on1)N1CCSCC1	2	64	2.6	1	138*
SMILES	FLuc inhib CS	APP 5'UTR act	NF-kB neuron act	FLuc act counter	STAT1 act
Cc1cc(NC(=O)NC2CC(=O)N(c3ccc4c(c3)OCCO4)C2)no1 (stereo not drawn)	-8	9	1.1	1.1	94
CCCc1nc(SCC(=O)N2CCC(Cc3ccccc3)CC2)c2c(=O)n(C)c(=O)n(C)c2n1	-12	-1	0.34	1.1	98
O=C(Nc1ccc2c(c1)OCO2)c1noc2c1CCCCC2	57*	178*	7.7*	0.4	142*
CN1CCS/C1=C/C=C1\SC(=S)N(CC(=O)O)C1=O	11	3	0.86	0.9	102
CSC1=C(C#N)C(c2sccc2C)CC(=O)N1 (stereo not drawn)	-1	-2	0.91	1	97
O=C(OCC(=O)c1cccs1)c1ccccc1	50*	54	5.5*	0.5	140*
CCCCn1c(/N=C/c2ccc(N(C)C)cc2)nc2ccccc21	61*	2	0.97	0.4	91
Fc1ccc(-n2nnc(-c3cccnc3Cl)n2)cc1	66*	149*	5.8*	0.3	144*
O=C(Nc1ccc(OC(F)(F)F)cc1)c1ccc2nccnc2c1	-1	5	1.7	1	110
COc1ccc(-n2c(C)cc(/C=N/Nc3nnc(C)n3N)c2C)cc1	-9	4	0.87	1.1	131*
COC(=O)c1ccc2nc(Nc3nc4c(F)cc(F)cc4s3)sc2c1	7	-4	1.3	0.9	38
CCCn1nnc(NC(=O)c2ccc(OCC)c(Cl)c2)n1	10	14	1.2	0.9	94
Cc1c(C(=O)OC2CCC(C)CC2)[nH]c2c1C(=O)CCC2 (stereo not drawn)	2	148*	4.9*	1	146*
CCC(C)(C)C1CCC(=NNC(=O)c2ccoc2C)CC1 (stereo not drawn)	-4	144*	1.7	1	126
Cc1cc(-c2csc(N)n2)c(C)n1Cc1ccco1	-2	8	1.2	1	97
Cc1sc(NC(=O)Nc2ccccc2)c(C(N)=O)c1C	38	66	2.9	0.6	139*
O=C(Nc1ccon1)c1ccc(Cl)s1	-3	4	1.2	1	102
Cc1ccsc1/C=N/Nc1nc2ccccc2s1	64*	232*	11*	0.4	181*
Cn1c(=O)c2nc(Cl)n(Cc3ccc(Cl)cc3Cl)c2n(C)c1=O	.	7	.	.	101
Cc1cccc(N=C2NN=C(c3ccc4c(c3)OCCO4)CS2)c1	81*	140*	0.94	0.2	111
Cc1nnc(SCC(=O)Nc2nc(-c3ccc(F)cc3)cs2)[nH]c1=O	-2	3	1	1	111
O=C(c1ccccc1)c1cc2ccccc2o1	12	47	2.2	0.9	131*
CN(c1ccc(C(=O)Nc2ccc3c(c2)OCCO3)cc1)S(C)(=O)=O	56*	104	2.6	0.4	127
Cc1cc(C)n(CCN(C)C(=O)CCc2nnc(CCC3CCCCC3)o2)n1	-8	70	3.1	1.1	140*
COc1ccc2c(c1)NC(c1cc(Cl)cc(Cl)c1O)c1cccn1-2 (stereo not drawn)	-5	9	3.7*	1	99
O=C(CS(=O)(=O)c1ccc2ccccc2c1)N1CCCCCC1	0	19	1	1	103
Cc1ccc(NC(=S)N2CCC(c3ccc(C)cc3)C2)cc1 (stereo not drawn)	16	28	1.6	0.8	122
O=C(N/N=C1\CCCc2ccccc21)c1ccccc1Cl	11	-15	1.7	0.9	122
CCNC(=S)Nc1ccc(-c2nc3ccccc3[nH]2)cc1	51*	110	2.6	0.5	132*
Fc1c(F)c(F)c(N/N=C/c2c[nH]c3ccccc23)c(F)c1F	0	-8	13*	1	86

Bioassay records: PubChem, several laboratories
